HSF1 inhib = HSF1 inhibition. activity change, negative = inhibition, % at 7.5 µM (by protocol). AID 2098. hit rate 0.77% among 300,000. NIH3T3-HGL HSE-luciferase, MG132-induced, luminescence 8 h; hits give low values;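 active = more than half of replicate wells show activity change below -50%, luminescence cut by over half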;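 note: luciferase reports HSF-1 transcriptional activity via heat shock element; 0% = median of DMSO wells and -100% = zero luminescence signal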
T cruzi repl = T. cruzi replication inhibition. T. cruzi beta-gal in NIH3T3, luminescence, 90 h. inhibition, % (concentration not given with the values). hit rate 1.4% among 300,000. AID 1885;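 active = mean inhibition across valid replicates above about 55%, limit read from the data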;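 note: signal also drops with host cell toxicity which is not excluded here; 0% = plate median of DMSO wells and 100% = zero luminescence signal; higher percent means less beta-gal luminescence so fewer parasites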
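Read-out: Parasite load inhibition, % | Test system: Mouse NIH/3T3 fibroblasts infected with β-gal-expressing T. cruzi Tulahuen C4 | Amount: 5,000 cells/well | Medium: DMEM, 2% fetal bovine serum | Signal: GalScreen β-gal luminescence, detergent lysis, 60 min | Timing: 3 h attach, ≥90 h co-culture | Also added: Tulahuen C4 trypomastigotes, 5000/well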
HSF1 activator = increases HSF-1 driven luciferase reporter signal | NIH3T3-HGL HSF-1 luciferase reporter, MG132, 8 h; 100% = twice DMSO control signal | activation, % at 9 µM | hit rate 1.7% among 300,000 | AID 504408;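 active = mean replicate activation of at least 50% with a set share of replicates each reaching 50%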;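 note: 0% = median of the neutral control wells and 100% = twice that signal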
Hsp70 activator = switches on Hsp70 transcription; activation, % at 10 µM; HeLa Hsp70 promoter luciferase reporter, luminescence; scaled: vehicle 0, proteasome-inhibitor control 100%; hit rate 0.04% among 200,000;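 active = activation above the mean across all tested compounds plus 3 SD, cutoff set per campaign, cut at about 5.5% in these data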;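 note: 100% = MG132 at 30 µM as the positive control and 0% = DMSO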
L major viab = inhibitors of Leishmania major promastigote growth | Leishmania major promastigotes, resazurin fluorescence viability | inhibition, % at 10 µM | hit rate 9% among 200,000; in the data active = inhibition above about 50%;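 note: promastigotes grown with compound for 44 hours at 28 °C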
* = called active by the depositor; · = not tested or not shown. This excerpt belongs to a sample that is enriched for hits.

SMILES	HSF1 inhib	T cruzi repl	HSF1 activator	Hsp70 activator	L major viab
Cc1ccc(CNC(=O)C2CCCN(S(=O)(=O)c3c(C)noc3C)C2)cc1 (configuration not stated)	0	6	-2	0	-3
CCOC(=O)N1CCN(S(=O)(=O)c2cc(OCC)ccc2OCC)CC1	2	1	-17	0	11
CCc1ccc(C(=O)N/N=C(\C)c2ccncc2)s1	-74*	8	-79	·	·
Nc1ccc(Oc2ccc3nc(-c4ccccc4)c(-c4ccccc4)nc3c2)cc1	-1	-12	-20	0	66*
O=C(COc1ccccc1)Nc1ccncc1Cl	5	1	17	·	·
O=C(NNc1ccccc1[N+](=O)[O-])Nc1ccccc1	-5	-1	-1	0	0
COC(=O)/C(=C\c1ccc([N+](=O)[O-])o1)NC(=O)c1ccccc1	7	49	12	0	95*
CCCCOc1ccc(S(=O)(=O)N2CCCCC2)cc1	4	25	0	·	·
Cc1ccc(NC(=S)NCC(C)CSc2ccc(Cl)cc2)cc1 (configuration not stated)	11	34	-1	0	59*
CCCCn1cnc2c1c(=O)n(CC(=O)c1cc(C)n(C)c1C)c(=O)n2CC(C)C	1	13	-9	0	96*
Cc1ccccc1NC(=S)NNc1ncc(C(F)(F)F)cc1Cl	-2	-3	-3	0	-1
COc1ccc2c(c1)Cc1sc(NC(=O)c3ccco3)nc1-2	42	37	77*	1	53*
CCn1cc(C(=O)N=c2sc3ccccc3n2C)c(=O)c2ccc(C)nc21	·	·	·	0	89*
COc1cccc(C2c3c(C)nn(-c4ccc([N+](=O)[O-])cc4)c3N=C3C(=O)Nc4ccccc4N32)c1 (configuration not stated)	-24	63*	-28	0	65*
COc1cccc(NC(=S)N2CCC(N(C)CC3CCCO3)CC2)c1 (configuration not stated)	3	-1	31	0	94*
CC(=O)N1c2ccc3ccccc3c2C2C=CCC2C1c1ccc(Br)cc1 (configuration not stated)	·	·	·	0	97*
COc1ccc(C(=O)NNC(=S)NC(=O)c2cccs2)cc1	-74*	8	-72	·	·
NC(=O)C1CCN(CC(=O)Nc2cccnc2Cl)CC1	-13	-3	-12	0	-5
CCOc1cc(CNCCc2ccc(S(N)(=O)=O)cc2)ccc1OCc1ccc(Cl)cc1	6	43	16	0	101*
CSc1ncc(-c2ccc(Cl)cc2)[nH]1	20	6	30	·	·
CCCOc1ccc(CNC(=S)N/N=C/c2ccc([N+](=O)[O-])cc2)cc1	12	61*	19	0	8
C/C(=N\NC(=O)c1nnn(-c2nonc2N)c1C(C)C)c1ccncc1	-51*	2	-58	·	·
CCOC(=O)CON1C(=O)C(=O)N(OCC(=O)OCC)C2CCCCC21 (configuration not stated)	15	-7	31	0	-5
O=C(CN(Cc1ccco1)C(=O)c1ccc(N2CCCC2=O)cc1)Nc1ccccc1C(F)(F)F	-1	-7	7	·	·
N#Cc1c(NCCN)nc(-c2ccco2)c2c1CCCC2	-2	8	11	0	100*
SMILES	HSF1 inhib	T cruzi repl	HSF1 activator	Hsp70 activator	L major viab
Cc1ccn(CC(=O)N2CCCC(N3CCN(c4ccc(F)cc4)CC3)C2)n1 (configuration not stated)	19	-3	67*	·	·
Cc1ccc(NC(=S)c2nc3ccccc3[nH]2)c(C)c1	26	23	72*	0	87*
Cc1ccc(S(=O)(=O)N(Cc2cc3cc4c(cc3[nH]c2=O)OCCO4)CC2CCCO2)cc1 (configuration not stated)	3	-10	23	0	-6
COCCNC(=O)C(c1ccc(F)cc1)N(C(=O)CCC(=O)Nc1ccccn1)C1CCCCC1 (configuration not stated)	2	7	-15	·	·
CC1Cc2ccccc2N1C(=S)NC(=O)C1(C)CC1(Cl)Cl (configuration not stated)	-4	-14	-1	0	-3
O=C(N/N=C/c1ccc(C(F)(F)F)cc1)c1ccc(O)cc1	15	7	30	1	12
CCC(=O)NC1CC2CCCC(C1)N2Cc1ccc(C)cc1 (configuration not stated)	-2	6	3	·	·
COc1ccc(C(=O)NCCSC2CCCCC2)cc1	9	-12	51*	0	16
O=C(CSc1nnc(-c2cccs2)o1)c1cccs1	13	26	38	0	3
Cn1c(=O)c2c(SCc3ccccn3)nc(CC(C)(C)C)nc2n(C)c1=O	-2	20	1	0	25
Cc1ccc(COc2ccccc2C(=S)N2CCCC2)cc1	17	-5	9	0	76*
CCc1noc(C)c1C(=O)N(CCC(C)C)c1c(N)n(Cc2ccccc2)c(=O)[nH]c1=O	0	-10	-4	·	·
CC(=O)N(C)c1ccc(C(O)(C(F)(F)F)C(F)(F)F)cc1	-5	-1	-12	0	99*
CC(NC(=O)Nc1ccccc1)C(c1ccccc1)N1CCOCC1 (configuration not stated)	1	-2	-3	0	52*
COc1ccc(/C=C/C(=O)OCC(=O)Nc2c(C)cccc2C)cc1	-11	-4	-7	0	-5
CCN(CC)CCN1CCn2c3c(c4cc(C)ccc42)CCCC31 (configuration not stated)	-5	43	12	0	100*
CC(C)C(=O)Nc1cccc(NC(=S)NC(=O)c2ccc([N+](=O)[O-])cc2)c1	0	-8	4	0	6
Cc1ccc(NC(=O)c2cc(C)n(-c3ccccc3)c2C)cc1	-82*	2	-83	-1	0
C1CN(c2nc3nonc3nc2N2C[C@H]3CC[C@H]2C3)CCS1	-1	5	-10	0	3
Cc1ccc(CNC(=O)C2CCN(c3nnc(N4CCCC4=O)s3)CC2)cc1	3	0	4	·	·
CC(=O)Nc1nnc(-c2ccco2)o1	-5	-22	3	0	-7
CCOc1ccc(N(C(=O)c2ccc(S(=O)(=O)N3CCCC3)cc2)C2C=CS(=O)(=O)C2)cc1 (configuration not stated)	-2	-18	6	·	·
COc1ccc(C(=O)c2cnc3ccccc3c2-c2ccccc2)cc1	-7	20	-24	0	30
COc1ccc(Cl)cc1N(CC(=O)N1CCCC1)S(C)(=O)=O	-4	-10	-3	·	·
CCOc1ccc(NC(=O)CN2CCN(S(=O)(=O)c3ccc(Cl)cc3)CC2)cc1	·	·	·	-1	-6
CC(C)(C)Nc1nc(NC(C)(C)C)nc(-n2ccnc2)n1	·	·	·	0	98*
N/C(=N\OC(=O)c1cc(Br)ccc1Cl)c1ccccn1	19	11	39	0	7
C=CCn1c(SCC#N)nc2ccccc2c1=O	10	-1	53*	0	5
CCN(CC)C(=O)CN1C(=O)/C(=C/c2ccccc2)SC1=S	-57*	49	-68	·	·

Screening results deposited in PubChem by several laboratories.
